We go through five compounds from ChEMBL document CHEMBL1140487, “Construction of polyamine-modified uridine and adenosine derivatives--evaluation of DNA binding capacity and cytotoxicity in vitro” (Bioorg Med Chem, 2007).

SMILES strings stand for the structures.

The subject of data set [1] is Clupea. In words: Effect on thermal melting point of herring testes DNA at 10 uM. In short, it runs like this: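 Herring testes DNA at 100 µM with 10 µM polyamine in 10 mM NaCl. Absorbance read at 260 nm while heating at 0.4 °C/min from 25–98 °C. The system equilibrated 15 min before the first reading, then readings were taken each degree (2 s averaging). Tm was taken from the peak of the first-derivative curve. pH was checked before and after polyamine addition.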

The nature of data set [2]: Toxicity in human L56BrC1 cells after 48 hrs by MTT assay. Type of data set: cell-based. In short, it runs like this: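 L56Br-C1 cells were grown in RPMI 1640 with 10% heat-inactivated FCS, NEAA, insulin and penicillin/streptomycin, at 37 °C, 5% CO2. After seeding at 0.055×10^6 cells/ml and 24 h growth, compounds were added at 0.1, 1, 10 or 100 µM final; controls received PBS. After 1 h MTT, formazan was dissolved in DMSO and A540 read. Results are % of control ± SD.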

Data set [3] in a line: Toxicity in human SKBR3 cells after 48 hrs by MTT assay. The class given is cell-based. Conditions: sk-br-3, 48 h. In short, it runs like this: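 SK-BR-3 cells were grown in RPMI 1640 with 10% FCS, NEAA and penicillin/streptomycin, no insulin, at 37 °C, 5% CO2. Cells were seeded at 0.055×10^6/ml, and 24 h later compounds were added at 0.1–100 µM final (PBS for controls). MTT was added for 1 h, formazan dissolved in DMSO, A540 read; outer wells were excluded. Values are % of control ± SD.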
Background: Formazan colour is commonly taken as a measure of viable cells.

In data set [4] the test system is HCC1937. In words: Toxicity in human HCC1937 cells after 48 hrs by MTT assay. Particulars: hcc1937, 48 h. The class given is cell-based. The essentials: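 HCC1937 cells were grown in MEM α with 10% heat-inactivated FCS, NEAA, gentamycin, EGF 20 ng/ml and insulin, at 37 °C, 5% CO2. Plateau-phase cells were seeded at 0.055×10^6/ml and compounds added after 24 h at 0.1–100 µM final. Controls got PBS. MTT was added for 1 h, formazan dissolved in DMSO, A540 read. Values are % of control ± SD.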

Data set [5] deals with Clupea. In words: Effect on thermal melting point of herring testes DNA at 100 uM.
Data set [6] relates to Clupea. Kind of data set: Effect on thermal melting point of herring testes DNA at 50 uM.
In data set [7] the test system is Clupea. In words: Effect on thermal melting point of herring testes DNA at 1 uM.

What is called ΔTm is the shift of the melting midpoint relative to a reference. In the case of `NCCCN(CCCN)CC(=O)NCC#Cc1cn([C@@H]2O[C@H](CO)[C@@H](O)[C@H]2O)c(=O)[nH]c1=O`, the Tm in data set [1] turned out to be 66.5 °C. Also, the ΔTm in data set [1] was 1.5 °C. For the same compound, the Activity result in data set [2], in data set [3] and in data set [4] was “Non-toxic” throughout.
In the case of `C#CCNC(=O)CN(CCCN)CCCN`, the Tm was found to be 58 °C in data set [1], 51 °C in data set [5] and 52 °C in data set [6]. Moreover, the ΔTm was -7 °C in data set [1], -14 °C in data set [5] and -13 °C in data set [6]. For the same compound, the Activity entry in data set [2], in data set [3] and in data set [4] was “Non-toxic” in each case.
With `NCCCN(CCCN)CC(=O)O`, the Tm in data set [1] came out at 61 °C; in data set [5], 50 °C; in data set [7], 62 °C. Further, the figures for the shift in melting temperature (ΔTm) in data set [1], in data set [5] and in data set [7] were -4 °C, -15 °C and -3 °C, respectively. Moreover, the Activity entry in data set [2], in data set [3] and in data set [4] was “Non-toxic” each time.
For the compound `NCCCNCCCN` [NORSPERMIDINE], the Tm in data set [1] came to 77 °C. For the same compound, the ΔTm in data set [1] stood at 12 °C. The Activity entry in data set [2], in data set [3] and in data set [4] was “Non-toxic” in each case.
Turning to `NCCCN(CCCN)CC(=O)NCC#Cc1nc(N)c2ncn([C@@H]3O[C@H](CO)[C@@H](O)[C@H]3O)c2n1`, in data set [1], the Tm worked out at 66 °C. In addition, the ΔTm in data set [1] is 1 °C. The Activity entry in data set [2], in data set [3] and in data set [4] was “Non-toxic” in each case.
